Laboratory results as given in ChEMBL document CHEMBL1127369, “Synthesis and structure-activity relationships of peptidyl alpha-keto heterocycles as novel inhibitors of prolyl endopeptidase” (J Med Chem, 1994).

Molecular target: Prolyl endopeptidase (Sus scrofa, UniProt P23687)
Experiment: In vitro inhibitory activity against prolyl endopeptidase (PEP)
In short: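 Pig kidney PEP, partially purified. Substrate Z-Gly-Pro-p-nitroanilide at 0.26 mM in dioxane with 0.2 M phosphate buffer. Inhibitor is added in DMSO over a range of concentrations, then enzyme (0.05 units/mL). Incubation 20 min at 37 °C, with p-nitroaniline read at 405 nm. IC50 (n = 3-6) is estimated from the inhibitor concentration vs activity curve.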

Prolyl endopeptidase, sequence (P23687 whole entry): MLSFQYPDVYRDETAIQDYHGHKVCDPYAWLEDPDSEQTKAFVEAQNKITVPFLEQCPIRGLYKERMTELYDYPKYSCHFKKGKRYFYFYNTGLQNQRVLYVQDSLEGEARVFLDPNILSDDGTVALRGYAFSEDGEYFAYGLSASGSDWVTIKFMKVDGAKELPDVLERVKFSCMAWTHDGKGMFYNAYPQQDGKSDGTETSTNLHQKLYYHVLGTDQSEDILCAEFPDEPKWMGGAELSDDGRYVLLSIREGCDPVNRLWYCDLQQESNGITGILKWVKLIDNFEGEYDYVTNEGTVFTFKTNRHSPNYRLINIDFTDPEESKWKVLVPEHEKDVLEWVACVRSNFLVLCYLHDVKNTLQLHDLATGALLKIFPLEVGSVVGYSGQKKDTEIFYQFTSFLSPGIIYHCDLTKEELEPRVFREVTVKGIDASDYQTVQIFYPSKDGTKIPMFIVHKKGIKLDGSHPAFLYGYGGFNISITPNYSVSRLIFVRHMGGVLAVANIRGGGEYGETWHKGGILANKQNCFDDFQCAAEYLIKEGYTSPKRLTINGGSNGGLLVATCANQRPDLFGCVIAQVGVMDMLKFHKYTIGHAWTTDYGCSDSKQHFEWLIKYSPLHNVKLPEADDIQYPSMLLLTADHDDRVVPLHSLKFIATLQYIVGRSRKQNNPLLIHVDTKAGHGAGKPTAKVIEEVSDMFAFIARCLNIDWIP

Row | SMILES | IC50 [nM]
1 | O=C(c1nc2ccccc2s1)[C@@H]1CCCN1C(=O)[C@@H]1CCCN1C(=O)CCCc1ccccc1 | 4
2 | O=C(c1nc2ncccc2o1)[C@@H]1CCCN1C(=O)[C@@H]1CCCN1C(=O)CCCc1ccccc1 | 5.5
3 | O=C(C1=NCCS1)[C@@H]1CCCN1C(=O)[C@@H]1CCCN1C(=O)CCCc1ccccc1 | 3.8
4 | O=C(c1cccnc1)[C@@H]1CCCN1C(=O)[C@@H]1CCCN1C(=O)CCCc1ccccc1 | 2290
5 | O=C([C@@H]1CCCN1C(=O)CCCc1ccccc1)N1CCCC1C(O)c1nccs1 (some centres not stated) | 16100
6 | O=C(c1ccc[nH]1)[C@@H]1CCCN1C(=O)[C@@H]1CCCN1C(=O)CCCc1ccccc1 | 21300
7 | O=C(c1cscn1)[C@@H]1CCCN1C(=O)[C@@H]1CCCN1C(=O)CCCc1ccccc1 | 6.2
8 | O=C(c1ccccn1)[C@@H]1CCCN1C(=O)[C@@H]1CCCN1C(=O)CCCc1ccccc1 | 6.9

Further lines, results first:

Row | IC50 [nM] | SMILES
9 | 61 | O=C(c1cncnc1)[C@@H]1CCCN1C(=O)[C@@H]1CCCN1C(=O)CCCc1ccccc1
10 | 5.6 | O=C(c1nc2ccccc2o1)[C@@H]1CCCN1C(=O)[C@@H]1CCCN1C(=O)CCCc1ccccc1
11 | 2020 | O=C(c1cccs1)[C@@H]1CCCN1C(=O)[C@@H]1CCCN1C(=O)OCc1ccccc1
12 | 1090 | O=C(c1cncs1)[C@@H]1CCCN1C(=O)[C@@H]1CCCN1C(=O)CCCc1ccccc1
13 | 1260 | O=C(c1cccs1)[C@@H]1CCCN1C(=O)[C@@H]1CCCN1C(=O)CCCc1ccccc1
14 | 8.5 | O=C(c1nccs1)C1CCCN1C(=O)C1CCCN1C(=O)OCc1ccccc1 (configuration not stated)
15 | 5 | O=C(c1nc2ccccc2s1)[C@@H]1CCCN1C(=O)[C@@H]1CCCN1C(=O)OCc1ccccc1
16 | 9 | O=C(c1ncc[nH]1)[C@@H]1CCCN1C(=O)[C@@H]1CCCN1C(=O)CCCc1ccccc1
17 | 10.3 | CCOC(=O)C(=O)C1CCCN1C(=O)[C@@H]1CCCN1C(=O)CCCc1ccccc1 (some centres not stated)
